Results as given in ChEMBL document CHEMBL4177580, “New 5-HT1A, 5HT2A and 5HT2C receptor ligands containing a picolinic nucleus: Synthesis, in vitro and in vivo pharmacological evaluation” (Bioorg Med Chem, 2017).
pKi: −log10 of the molar value. Calls of active or inactive are those of the source. The rule behind the calls is not given here.

Tests used:
D(2) dopamine receptor = D(2) dopamine receptor (Homo sapiens, UniProt P14416); assay: Displacement of [3H]methyl-spiperone from human recombinant dopamine D2 receptor expressed in HEK293 cells; type: cell-based
Mus musculus [1] = assay: Induction of hypothermia in Swiss albino mouse assessed as reduction in body temperature at 30 mg/kg, ip measured after 30 mins post dose; type: functional, organism-based
Summary of the method: (§1)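 Normothermic male Swiss mice; rectal thermistor readings over 180 min. Baseline is the mean of readings 60 and 30 min before dosing; readings at 30, 60, 90, 120 min post-injection; Δt = tf − ti. Test compounds i.p. (DMSO/methylcellulose); 8-OH-DPAT (5 mg/kg) and WAY 100635 (0.1 mg/kg) s.c. in water. Two-way ANOVA, Bonferroni.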

Mus musculus [2] = assay: Toxicity in Swiss albino mouse assessed as induction of impairment of motor coordination by measuring reduction in time spent on rota-rod at 60 mg/kg, ip dosed 60 mins before test by rotarod test; type: organism-based; settings: in vivo, 1 h
Summary of the method: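 Rotarod in male Swiss mice, i.p. dosing 60 min pre-test: impairment is inability to stay 1 min on a rod turning at 18 rpm, after 3 days of daily training. Mean ± SEM of 2 independent experiments; one-way ANOVA with Dunnett's.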

Mus musculus [3] = assay: Toxicity in Swiss albino mouse assessed as reduction in spontaneous locomotor activity at 7.5 mg/kg, ip dosed 60 mins before test; type: organism-based; settings: in vivo, 1 h
Summary of the method: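 Spontaneous locomotion: mice dosed i.p. 60 min before being placed individually in an actometer for 30 min. Distance travelled read at 6 and 30 min. Cages cleaned with 70% ethanol between animals. One-way ANOVA with Dunnett's; mean ± SEM of one experiment.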

Mus musculus [4] = assay: Induction of hypothermia in Swiss albino mouse assessed as reduction in body temperature at 30 mg/kg, ip measured after 60 mins post dose; type: functional, organism-based; summary of the method: as §1
Mus musculus [5] = assay: Antidepressant-like activity in Swiss albino mouse assessed as reduction in immobility time at 7.5 mg/kg, ip dosed 1 hr before test by forced swimming test; type: functional, organism-based
Summary of the method: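 Male Swiss albino mice (18–24 g), compound i.p. in 0.1% DMSO/0.5% methylcellulose 1 h pre-test. Porsolt swim: cylinder 25 cm high, 10 cm diameter, 10 cm water at 23–25°C, 6 min session; immobility scored over last 4 min. Blind observer; one-way ANOVA with Dunnett's; mean ± SEM.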

Mus musculus [6] = assay: Anxiolytic-like activity in Swiss albino mouse assessed as increase in time spent in open arms at 3.75 to 15 mg/kg measured for 5 mins test period by elevated plus maze test; type: functional, organism-based
D(1A) dopamine receptor = D(1A) dopamine receptor (Homo sapiens, UniProt P21728); assay: Displacement of [3H]SCH-23390 from human recombinant dopamine D1 receptor expressed in CHO cells; type: cell-based
Sequence of D(1A) dopamine receptor (P21728 whole entry): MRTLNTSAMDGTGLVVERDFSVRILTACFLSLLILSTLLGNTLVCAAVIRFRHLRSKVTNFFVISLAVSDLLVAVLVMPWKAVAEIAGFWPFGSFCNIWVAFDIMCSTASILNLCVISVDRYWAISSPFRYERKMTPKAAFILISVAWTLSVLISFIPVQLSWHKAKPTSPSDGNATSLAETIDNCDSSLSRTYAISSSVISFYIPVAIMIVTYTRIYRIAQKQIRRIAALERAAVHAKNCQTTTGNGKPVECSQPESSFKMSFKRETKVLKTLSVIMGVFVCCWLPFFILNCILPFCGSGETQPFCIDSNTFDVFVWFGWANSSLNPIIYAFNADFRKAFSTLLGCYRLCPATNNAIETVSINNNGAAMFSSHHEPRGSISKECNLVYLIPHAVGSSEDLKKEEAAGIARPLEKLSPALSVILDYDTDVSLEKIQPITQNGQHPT

Sequence of D(2) dopamine receptor (P14416 whole entry): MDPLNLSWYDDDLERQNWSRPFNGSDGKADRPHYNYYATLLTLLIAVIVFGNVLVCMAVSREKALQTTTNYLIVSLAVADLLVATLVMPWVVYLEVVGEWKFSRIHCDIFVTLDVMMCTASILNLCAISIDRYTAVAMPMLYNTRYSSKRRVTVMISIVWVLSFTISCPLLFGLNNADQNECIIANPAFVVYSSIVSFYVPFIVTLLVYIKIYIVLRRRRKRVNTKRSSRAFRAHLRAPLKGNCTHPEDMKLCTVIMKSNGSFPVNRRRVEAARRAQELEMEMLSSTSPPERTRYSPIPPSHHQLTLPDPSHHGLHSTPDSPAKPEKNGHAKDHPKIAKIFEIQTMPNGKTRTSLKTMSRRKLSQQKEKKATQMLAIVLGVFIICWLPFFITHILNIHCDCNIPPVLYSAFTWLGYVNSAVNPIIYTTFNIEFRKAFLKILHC

pKi (D(2) dopamine receptor): 6.60
pKi (D(1A) dopamine receptor): 6.21
Structure (SMILES): O=C(NCCN1CCN(c2ccc(Cl)c(Cl)c2)CC1)c1ccccn1
Activity (Mus musculus [1]): Active
Activity (Mus musculus [2]): Toxic
Activity (Mus musculus [3]): Non-Toxic
Activity (Mus musculus [4]): Active
Activity (Mus musculus [5]): Active
Activity (Mus musculus [6]): Active
